What was measured:
PAD = PAD (Mus musculus, UniProt Q9Z183); assay: PAD activity assay in BM neutrophils of tumor-bearing mice; assay type: cell-based; settings: BM Ly6G+ cells pretreated for 2h with GSK484
Outline: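 Bone marrow Ly6G+ cells (MACS) from tumor-free or tumor-bearing mice were pretreated for 2 h with inhibitor. Cells were lysed at 1×10^8 cells/mL and lysates incubated with 10 mM BAEE for 30 min at 37°C. Colour reagent (acids, ammonium iron sulfate, DAMO, thiosemicarbazide) was added, samples heated at 95–100°C for 15 min, and absorbance read at 540 nm.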

Mouse HPC = assay: HPC differentiation in vitro with GM-CSF with or without LLC TES; assay type: cell-based; settings: 10 μM; presence or absence of TES; 5 days of culture
Outline: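 Bone marrow HPC from WT or PAD4 KO mice were lineage-depleted and differentiated in RPMI with GM-CSF (20 ng/mL), with or without 25% LLC explant supernatant and with or without 10 μM test compound, for 5 days. Proportion and absolute number of Ly6G+ cells were determined by flow cytometry in Aqua-negative cells.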

Ly6G+ cells = assay: Suppression assay with Ly6G+ cells generated from HPC in the presence of TES; assay type: cell-based, mouse
mouse neutrophils = assay: Viability / toxicity in mouse neutrophils; assay type: cell-based
BM neutrophils = assay: Transwell chemotaxis of mouse neutrophils toward CXCL1; assay type: cell-based
Outline: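 Bone marrow Ly6G+ neutrophils were MACS-isolated (>95% pure) and pre-incubated with 10 μM test compound for 2 h. They were placed in a 3 μm Transwell, 0.1 × 10^6 cells on top, with CXCL1 in Advanced RPMI below. After 1 h at 37°C, migrated cells were counted. Spontaneously migrating cells were subtracted.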

CXCR2 [1] = assay: CXCR2 surface expression on neutrophils differentiated in vitro from HPC; assay type: cell-based, mouse; settings: 10 μM
Outline: (§1)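 Bone marrow hematopoietic progenitors were lineage-depleted and cultured in RPMI with GM-CSF (20 ng/mL), with or without 25% LLC tumor explant supernatant and with or without 10 μM test compound. The supernatant came from ~1.5 cm tumors, minced, incubated overnight at 37°C and 0.22 μm filtered. Surface CXCR2/CXCR4 was measured by flow cytometry.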

CXCR4 [2] = assay: CXCR4 surface expression on neutrophils differentiated in vitro from HPC; assay type: cell-based, mouse; settings: 10 μM
Outline: as §1

CXCR2 [3] = assay: CXCR2 expression in human PB neutrophils; assay type: cell-based
Outline: (§2)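 Peripheral blood neutrophils came from healthy donors or cancer patients. They were collected at the Histopaque 1.077/1.119 interphase after double-density gradient centrifugation, followed by RBC lysis, with CD15 staining to confirm purity. Cells were exposed to 10 μM test compound for 1–4 h. Receptor mRNA was measured by SYBR Green qPCR normalized to β-actin, and surface level by flow cytometry.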

CXCR4 [4] = assay: CXCR4 expression in human PB neutrophils; assay type: cell-based
Outline: as §2

human neutrophils [5] = assay: Viability of human neutrophils; assay type: cell-based; settings: four-hour treatment, 10 μM
human neutrophils [6] = assay: Chemotaxis of human neutrophils toward IL-8; assay type: cell-based; settings: 10 μM for 4h
Outline: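 Human neutrophils were treated with 10 μM test compound for 4 h. They were then placed in a 3 μm pore Transwell, 0.1 × 10^6 cells in Advanced RPMI in the insert, with chemoattractant in medium below. After 1 h at 37°C and 5% CO2, migrated cells in the bottom well were counted.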

T cells = assay: T cell proliferation, human PB MNC stimulated with CD3/CD28 Dynabeads; assay type: cell-based; settings: 10 μM pre-treatment 2h; healthy donors or cancer patients; 72h
Outline: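 Peripheral blood mononuclear cells (Ficoll-Paque; healthy donors or multiple myeloma patients) were labeled with CellTrace Far Red. Cells were pre-treated for 2 h with 10 μM test compound or DMSO vehicle and stimulated with CD3/CD28 Dynabeads for 72 h. Dye dilution was read by flow cytometry in gated CD4+ and CD8+ T cells.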

CD4+ T cells = assay: IFN-γ production by human T cells; assay type: cell-based; settings: 10 μM pre-treatment; 5h stimulation
Outline: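 Peripheral blood mononuclear cells from healthy donors or multiple myeloma patients were Ficoll-Paque isolated. Cells were pre-treated with 10 μM test compound or DMSO vehicle, then stimulated for 5 h with a cell stimulation cocktail with or without protein transport inhibitors. IFN-γ and IL-2 were measured by flow cytometry in gated CD4+ and CD8+ T cells.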

histone H3 = assay: PMA-induced citrullination of histone H3 in mouse neutrophils; assay type: cell-based; settings: in vitro
[7] = Pharmacokinetic study in mice, oral; assay type: in vivo, Balb/c male mice; settings: 10 mg/kg via oral gavage
Outline: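 Male Balb/c mice (6–8 weeks, 22–25 g) received 10 mg/kg test compound by oral gavage, as a suspension in Tween-80 and 0.5% methyl cellulose. Sparse blood sampling (~100 μL; three mice per point) was done at 0.25–24 h into K2EDTA tubes. Plasma was separated by centrifugation at 10,000 rpm for 5 min at 4°C.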

LL2 = assay: Viability of LL2 tumor cell line in vitro; assay type: cell-based, mouse
B16F10 = assay: Viability of B16F10 tumor cell line in vitro; assay type: cell-based, mouse
CXCR2 [8] = assay: CXCR2 expression on neutrophils treated with JBI-589 in vitro; assay type: cell-based
LL2 tumors = assay: LL2 tumor model in mice; assay type: in vivo, mouse
B16F10 tumors = assay: B16F10 tumor model in mice; assay type: in vivo, mouse; settings: B16F10-bearing mice; 50 mg/kg b.i.d., daily, oral gavage
Outline: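 Male and female mice, 6–8 weeks old, were given 0.3× 10^6 B16F10 cells s.c. into the right flank. Cells were grown in DMEM with 10% FBS and were Mycoplasma-negative. Test compound was given by oral gavage. Read-out was the kinetics of primary tumor growth.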

CXCR2 [9] = assay: CXCR2 surface expression on Ly6G+ cells from treated LL2-bearing mice; assay type: in vivo, mouse; settings: JBI-589 treated LL2-bearing mice
Outline: (§3)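 LL2 cells (0.3× 10^6) were injected s.c. into the right flank. Mice received test compound at 50 mg/kg b.i.d. daily by oral gavage. Cells were Fc-blocked for 10 min, then antibody-stained for 20 min on ice with Live/Dead Aqua. Surface receptor was measured by flow cytometry on CD45+CD11b+Ly6G+ cells.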

CXCR4 [10] = assay: CXCR4 surface expression on Ly6G+ cells from treated LL2-bearing mice; assay type: in vivo, mouse; settings: JBI-589 treated LL2-bearing mice
Outline: as §3

[11] = tested on: BM and spleen neutrophils; assay type: in vivo, mouse; settings: neutrophils from JBI-589-treated LL2-bearing mice re-stimulated in vitro with LL2 cell supernatant
M-MDSC, TAMs = assay: Gene expression in spleen M-MDSC or TAMs treated in vitro; assay type: cell-based, mouse; settings: in vitro treatment of spleen M-MDSC or TAMs from LL2-bearing mice
M-MDSC, TAM, PMN-MDSC = assay: Suppression assay with myeloid cells isolated from treated mice; assay type: in vivo, mouse; settings: cells from JBI-589-treated mice
[12] = 10 μM for 4h, healthy donors and cancer patients, flow cytometry

Chain of PAD (Q9Z183 whole entry): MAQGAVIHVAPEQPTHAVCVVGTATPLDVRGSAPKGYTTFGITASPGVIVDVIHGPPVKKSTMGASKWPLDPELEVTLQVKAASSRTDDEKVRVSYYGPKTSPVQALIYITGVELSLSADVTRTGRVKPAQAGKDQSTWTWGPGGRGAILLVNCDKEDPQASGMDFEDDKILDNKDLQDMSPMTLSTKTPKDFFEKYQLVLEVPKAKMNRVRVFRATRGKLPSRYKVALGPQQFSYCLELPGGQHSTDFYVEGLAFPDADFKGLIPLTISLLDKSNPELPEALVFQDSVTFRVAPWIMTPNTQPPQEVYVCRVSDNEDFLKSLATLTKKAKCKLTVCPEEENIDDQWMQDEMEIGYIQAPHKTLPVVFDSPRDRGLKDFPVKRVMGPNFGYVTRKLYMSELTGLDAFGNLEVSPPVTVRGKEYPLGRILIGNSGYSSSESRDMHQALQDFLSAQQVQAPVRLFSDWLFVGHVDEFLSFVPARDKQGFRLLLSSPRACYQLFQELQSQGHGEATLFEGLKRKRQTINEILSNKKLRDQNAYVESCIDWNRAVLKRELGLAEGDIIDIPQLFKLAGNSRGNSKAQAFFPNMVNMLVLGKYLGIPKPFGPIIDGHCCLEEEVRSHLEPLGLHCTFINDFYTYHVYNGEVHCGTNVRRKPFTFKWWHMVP

With COc1cc(C(=O)N2CC[C@@H](O)[C@@H](N)C2)cc2nc(-c3cc4ccccc4n3CC3CC3)n(C)c12 [GSK484] the “tumor-induced up-regulation of PAD activity in PMN” value (PAD) was “completely abrogated”, the “HPC differentiation (proportion and absolute number of Ly6G+ cells)” value (Mouse HPC) was “had no effect” and the “immune suppressive activity of Ly6G+ cells generated in the presence of TES” value (Ly6G+ cells; inhibitor present during HPC differentiation) was “did not abrogate”. For the same molecule, the viability of neutrophils (mouse neutrophils; mouse neutrophils) was “did not affect”, the “CXCL1-induced chemotaxis of neutrophils” value (BM neutrophils; BM neutrophils pre-incubated with 10 μM for 2h) was “reduced” and the “up-regulation of CXCR2 in the presence of TES” value (CXCR2 [1]; with LLC TES) was “abrogated up-regulation of CXCR2”. For the same molecule, the “baseline CXCR2 expression” value (CXCR2 [1]; without TES) was “reduced baseline CXCR2 expression”, the “CXCR4 expression in the presence of TES” value (CXCR4 [2]; with LLC TES) was “reduced its expression in the presence of TES” and the “CXCR4 expression in control” value (CXCR4 [2]; without TES) was “slightly decreased”. The “CXCR2 receptor expression in neutrophils” value (CXCR2 [3]; [12]) was “dramatically reduced”, the “CXCR2 receptor (surface) level” value (CXCR2 [3]; 4h after treatment, 10 μM, HD neutrophils, time course) was “significant downregulation” and the “surface level of CXCR2 protein” value (CXCR2 [3]; one-hour treatment, 10 μM, HD neutrophils) was “not affecting”. The CXCR2 gene expression (CXCR2 [3]; one-hour treatment, 10 μM, HD neutrophils, qPCR) was “significantly downregulated”, the “gene or protein expression of CXCR4” value (CXCR4 [4]; 10 μM for 1–4h, HD neutrophils) was “did not affect” and the “neutrophil CXCR4 receptor expression” value (CXCR4 [4]; [12]) was “did not affect expression”. For the same molecule, the viability of neutrophils (human neutrophils [5]) was “did not affect viability”, the “chemotaxis of neutrophils toward IL-8” value (human neutrophils [6]) was “decreased chemotaxis” and the T cell proliferation (T cells) was “slightly decreased”. The “IFN-γ production by CD4+ T cells” value (CD4+ T cells) was “reduced IFN-γ production”.

In the case of Cc1c(-c2cc3ccccc3n2Cc2ccc(F)cc2)nc2cc(C(=O)N3CCC[C@@H](N)C3)ccn12 [JBI-589, (R)-(3-aminopiperidin-1-yl)(2-(1-(4-fluorobenzyl)-1H-indol-2-yl)-3-methylimidazo[1,2-a]pyridin-7-yl)methanone], the “suppressive activity of Ly6G+ cells generated in vitro from HPC in the presence of TES” value (Ly6G+ cells; JBI-589) is reported as “no effect”, the “toxicity in mouse neutrophils” value (mouse neutrophils; in vitro, JBI-589) is reported as “without noticeable toxicity” and the “CXCL1-induced migration of neutrophils” value (BM neutrophils; in vitro, JBI-589) is reported as “reduced”. For the same molecule, the “PMA-induced citrullination of histone H3” value (histone H3) was “inhibited PMA-induced citrullination of histone H3 in mouse neutrophils in a dose-dependent manner”, the oral bioavailability [7] was “excellent oral bioavailability” and the “viability of LL2 tumor cell line” value (LL2) was “No effect”. The “viability of B16F10 tumor cell line” value (B16F10) was “No effect”, the “CXCR2 expression on neutrophil” value (CXCR2 [8]) was “significantly downregulated” and the “infiltration of tumor tissues with activated CD8+ and CD4+ T cells” value (LL2 tumors; LL2-bearing mice) was “increased infiltration”. The “frequency of LSK, GMP, CMP and MEP and their proliferation in spleens” value (LL2 tumors; LL2-bearing mice, treated vs control) was “No differences”, the primary tumor growth (LL2 tumors; LL2-bearing mice, 50 mg/kg, twice a day, daily, oral gavage) was “markedly reduced” and the lung metastatic lesions (LL2 tumors; LL2-bearing mice, IVIS) was “almost undetectable”. For the same molecule, the “inhibition of primary tumor growth by ICB on addition of JBI-589” value (LL2 tumors; LL2-bearing mice, JBI-589 50 mg/kg b.i.d. plus anti-CTLA-4 and anti-PD-1 antibodies) was “significantly enhanced”, the “presence of tumor-associated neutrophils” value (LL2 tumors; LL2-bearing mice, flow cytometry) was “significant decrease” and the “cellularity of the BM” value (LL2 tumors; mouse, in vivo) was “did not affect”. The primary tumor growth (B16F10 tumors) was “markedly reduced”, the “CXCR2 receptor expression in Ly6G+ cells” value (CXCR2 [9]) was “significant down-regulation” and the “CXCR4 receptor expression in Ly6G+ cells” value (CXCR4 [10]) was “but not CXCR4”. The “NET formation by BM and spleen neutrophils” value [11] was “unable to produce NETs”, the “expression of genes encoding soluble factors involved in pro-tumorigenic effect” value (M-MDSC, TAMs) was “did not affect” and the “suppressive activity of M-MDSC, TAM and PMN-MDSC” value (M-MDSC, TAM, PMN-MDSC) was “did not affect suppressive activity”.
